Measurements: ChEMBL document CHEMBL2086296, “Synthesis of novel quinoline-2-one based chalcones of potential anti-tumor activity” (Eur J Med Chem, 2012)

Legend:
Mus musculus [1] = test: Acute toxicity in athymic nude mouse assessed as mortality up to 400 mg/kg, ip after 2 weeks; type: organism-based; parameters: dose 400 mg/kg, route intraperitoneal; conditions: in vivo, 336 h
How it was run: (§1)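 Single ip injection in athymic nude mice, one mouse per dose at 400, 200 and 100 mg/kg, dosed at 0.1 mL/10 g body weight, with feed and water ad libitum. Animals observed for 2 weeks and sacrificed on >20% body weight loss or other signs of significant toxicity. If all three were sacrificed, 50, 25 and 12.5 mg/kg were tested next.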

Mus musculus [2] = test: Acute toxicity in athymic nude mouse assessed as weight loss up to 400 mg/kg, ip after 2 weeks; type: organism-based; parameters: dose 400 mg/kg, route intraperitoneal; conditions: in vivo, 336 h; how it was run: as §1
A498 = test: Cytotoxicity against human A498 cells after 24 hrs by SRB assay; type: functional; conditions: A498, 24 h
How it was run: (§2)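 NCI 60-line screen. Cells in RPMI 1640 with 5% FBS and 2 mM L-glutamine, seeded at 5,000–40,000 cells/well by doubling time, then incubated 24 h at 37 °C, 5% CO2 before dosing. Time-zero plates fixed with TCA at drug addition. DMSO stocks diluted in medium with gentamicin to five concentrations, […]. Protein read by SRB staining. GI50, TGI and LC50 derived relative to control and time-zero.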

K562 [3] = test: (§3) Cytotoxicity against human K562 cells after 24 hrs by SRB assay; type: functional; conditions: K562, 24 h; how it was run: as §2
K562 [4] = test: as §3; type: cell-based; conditions: k562, 24 h
How it was run: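 NCI 60-cell screen. Cells grown in RPMI 1640 with 5% FBS and 2 mM L-glutamine, seeded at 5,000–40,000 cells/well, preincubated 24 h at 37 °C in 5% CO2. Drug stock in DMSO, diluted in medium with gentamicin; five final concentrations, 100, 10, 1.0, 0.1 and […]. Time-zero plates were TCA-fixed. Protein read by SRB staining; GI50, TGI and LC50 taken relative to time-zero.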

PC-3 = test: Cytotoxicity against human PC3 cells after 24 hrs by SRB assay; type: functional; conditions: PC-3, 24 h; how it was run: as §2

O=C(/C=C/c1cc2ccccc2[nH]c1=O)/C=C/c1cc2ccccc2[nH]c1=O
Activity (Mus musculus [1]): Non-toxic
Activity (Mus musculus [2]): Non-toxic

O=C(/C=C/c1cc2ccccc2[nH]c1=O)c1ccc(O)cc1
GI50 (A498): 8.44 µM
TGI (A498): 21.3 µM
GI50 (K562 [3]): 3.89 µM
TGI (K562 [3]): > 100 µM
LC50 (K562 [4]): > 100 µM
GI50 (PC-3): 5.39 µM
TGI (PC-3): 55.3 µM
